Active and inactive are the calls of the source. The calls are words filed in the database; no cut-off is given here.
What was measured:
MCF7 = assay: Cell viability against human MCF7 cells at 10 uM; assay type: functional
NCI-H460 = assay: Cell viability against human NCI-H460 cells at 10 uM; assay type: functional
SF-268 = assay: Cell viability against human SF268 cells at 10 uM; assay type: functional
A549 = assay: Disruption of tubulin network in human A549 cells assessed as disaggregation of microtubules at 1 uM […]; assay type: functional, cell-based
Tubulin (Sus scrofa) = Tubulin (Sus scrofa) (UniProt P02554+P02550); assay: Inhibition of pig brain tubulin polymerization at 3 uM
Jurkat = assay: Cell cycle arrest in human Jurkat cells at mitosis at 0.5 uM after 24 hrs; assay type: functional
Outline: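 Exponentially growing Jurkat cells were exposed for 24 h, then pelleted at 400g for 5 min. Hypotonic KCl (75 mM, 4 °C) was applied for 20 min, followed by methanol–acetic acid (3:1) fixation and Giemsa staining. 400 cells per treatment were scored microscopically; mitotic index is the fraction with mitotic figures. Three independent experiments, mean ± SEM.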

Chain of Tubulin (Sus scrofa) (P02550 whole entry, looked up): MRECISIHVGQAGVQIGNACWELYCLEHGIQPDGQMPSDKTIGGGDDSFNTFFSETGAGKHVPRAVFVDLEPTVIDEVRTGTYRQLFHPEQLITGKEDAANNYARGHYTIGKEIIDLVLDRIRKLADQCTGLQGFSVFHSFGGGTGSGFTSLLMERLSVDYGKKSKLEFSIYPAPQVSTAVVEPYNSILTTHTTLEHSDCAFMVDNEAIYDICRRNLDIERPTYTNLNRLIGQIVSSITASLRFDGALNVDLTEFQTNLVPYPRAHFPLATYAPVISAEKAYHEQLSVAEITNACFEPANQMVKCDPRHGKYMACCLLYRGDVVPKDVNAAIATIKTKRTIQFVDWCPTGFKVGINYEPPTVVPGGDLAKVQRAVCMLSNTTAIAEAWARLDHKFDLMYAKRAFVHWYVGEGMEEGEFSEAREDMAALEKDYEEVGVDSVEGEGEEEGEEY
Chain of Tubulin (Sus scrofa) (P02554 whole entry, looked up): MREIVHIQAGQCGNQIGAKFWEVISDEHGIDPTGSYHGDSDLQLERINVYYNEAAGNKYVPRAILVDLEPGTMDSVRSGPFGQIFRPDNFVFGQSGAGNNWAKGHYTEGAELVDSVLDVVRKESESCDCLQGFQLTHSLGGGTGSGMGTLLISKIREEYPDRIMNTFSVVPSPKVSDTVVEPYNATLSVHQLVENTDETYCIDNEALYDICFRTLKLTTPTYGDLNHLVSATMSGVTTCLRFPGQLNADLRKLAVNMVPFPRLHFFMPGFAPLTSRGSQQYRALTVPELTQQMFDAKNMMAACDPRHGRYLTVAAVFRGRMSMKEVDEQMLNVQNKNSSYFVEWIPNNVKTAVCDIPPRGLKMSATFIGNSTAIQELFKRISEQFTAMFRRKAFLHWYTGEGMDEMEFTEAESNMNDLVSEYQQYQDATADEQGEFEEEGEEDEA

Compound	Activity (MCF7)	Activity (NCI-H460)	Activity (SF-268)	also measured
Cc1cc2ncc3c4ccccc4c(C#N)n3c2cc1C	97%	78%	83%	–
N#Cc1c2ccccc2c2cnc3ccccc3n12	107%	91%	94%	–
N#Cc1c2ccccc2c2cnc3cc(Cl)c(Cl)cc3n12	108%	104%	104%	–
CC[C@]1(O)C[C@@H]2CN(CCc3c([nH]c4ccccc34)[C@@](C(=O)OC)(c3cc4c(cc3OC)N(C)[C@H]3[C@@](O)(C(=O)OC)[C@H](OC(C)=O)[C@]5(CC)C=CCN6CC[C@]43[C@@H]65)C2)C1	–	–	–	Activity (A549): Active
CC(=O)O[C@H]1C(=O)[C@@]2(C)[C@H]([C@H](OC(=O)c3ccccc3)[C@]3(O)C[C@H](OC(=O)[C@H](O)[C@@H](NC(=O)c4ccccc4)c4ccccc4)C(C)=C1C3(C)C)[C@]1(OC(C)=O)CO[C@@H]1C[C@@H]2O	–	–	–	Activity (Tubulin (Sus scrofa)): Active
COc1cc2c(c(OC)c1OC)-c1ccc(OC)c(=O)cc1[C@@H](NC(C)=O)CC2 [COLCHICINE]	–	–	–	Activity (Jurkat): 50%

From ChEMBL document CHEMBL1144782, “Isoindolo[2,1-a]quinoxaline derivatives, novel potent antitumor agents with dual inhibition of tubulin polymerization and topoisomerase I” (2008)
